≈ marks a conversion by molar mass, not a printed value.
Assays:
[1] = test system: MCF7; assay: In vitro antiproliferative activity against MCF-7 cells; type: functional, cell-based; details: Homo sapiens
Method in brief: (§1)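 MEM with 10% heat-inactivated FBS at 37 °C, 5% CO2. Cells seeded at 15 000/well and adhered 24 h. Treated in triplicate for 72 h with 0, 0.1, 1.0 or 10 μM compound from DMSO stock. MTT 1 mg/mL for 4 h at 37 °C, formazan dissolved in 2-propanol, OD 570 nm (630 nm reference). DMSO-only cells set as 100% growth.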

[2] = test system: HEp-2; assay: Antiproliferative activity against HEp-2 cells; type: functional, cell-based; details: Homo sapiens; method in brief: as §1
[3] = test system: Benjaminiella; assay: Minimum inhibitory concentration against Benjaminiella poitrassi; type: functional
Method in brief: (§2)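 Disk diffusion on YPG agar. Yeast suspension from 24 h YPG broth (C. albicans five isolates and Y. lipolytica at 28 °C, B. poitrasii at 37 °C) spread-plated. Filter disks carried a DMSO control or graded compound amounts from 1 mg/mL DMSO stock. Plates incubated 28 °C, 24 h. MIC taken as lowest concentration giving an inhibition zone; triplicate.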

[4] = test system: Candida albicans; assay: Minimum inhibitory concentration against Candida albicans; type: functional; method in brief: as §2
[5] = test system: Yarrowia lipolytica; assay: Minimum inhibitory concentration against Yarrowia lipolytica; type: functional; method in brief: as §2

Row | SMILES | IC50 [1] [nM] | IC50 [2] [nM] | MIC [3] [µM] | MIC [4] [µM] | MIC [5] [µM]
1 | C[C@H](CCC(=O)NCCNC(=O)CC[C@H](C)[C@H]1CCC2C3CCC4C[C@H](O)CC[C@]4(C)C3C[C@@H](O)[C@@]21C)[C@H]1CCC2C3CCC4C[C@H](O)CC[C@]4(C)C3C[C@@H](O)[C@@]21C (stereo partly drawn) | 2200 | 2200 |  |  | 
2 | C[C@H](CCC(=O)NCCNCCNC(=O)CC[C@H](C)[C@H]1CCC2C3C(C[C@@H](O)[C@@]21C)[C@@]1(C)CC[C@@H](O)CC1C[C@H]3O)[C@H]1CCC2C3C(C[C@@H](O)[C@@]21C)[C@@]1(C)CC[C@@H](O)CC1C[C@H]3O (stereo partly drawn) |  |  | 0.0113 (≈ 0.01 µg/mL) | 0.0113 (≈ 0.01 µg/mL) | 0.0113 (≈ 0.01 µg/mL)
3 | C[C@@H]1C[C@@H]([C@H](O)CC2CC(=O)NC(=O)C2)C(=O)[C@@H](C)C1 [CYCLOHEXIMIDE] |  |  | 0.071 (≈ 0.02 µg/mL) | > 0.9 | 0.106 (≈ 0.0298 µg/mL)
